ChEMBL document CHEMBL1135838, “alpha(1)-Adrenoceptor agonists: the identification of novel alpha(1A )subtype selective 2'-heteroaryl-2-(phenoxymethyl)imidazolines” (Bioorg Med Chem Lett, 2002)

Key:
[1] = molecular target: T1, Alpha-1B adrenergic receptor (Homo sapiens, UniProt P35368); assay: Activation of recombinant human adrenergic, alpha-1B receptor expressed in rat-1 fibroblasts determined via calcium mobilization through Gq coupled PLC pathway; assay type: functional
T1 sequence (P35368 whole entry): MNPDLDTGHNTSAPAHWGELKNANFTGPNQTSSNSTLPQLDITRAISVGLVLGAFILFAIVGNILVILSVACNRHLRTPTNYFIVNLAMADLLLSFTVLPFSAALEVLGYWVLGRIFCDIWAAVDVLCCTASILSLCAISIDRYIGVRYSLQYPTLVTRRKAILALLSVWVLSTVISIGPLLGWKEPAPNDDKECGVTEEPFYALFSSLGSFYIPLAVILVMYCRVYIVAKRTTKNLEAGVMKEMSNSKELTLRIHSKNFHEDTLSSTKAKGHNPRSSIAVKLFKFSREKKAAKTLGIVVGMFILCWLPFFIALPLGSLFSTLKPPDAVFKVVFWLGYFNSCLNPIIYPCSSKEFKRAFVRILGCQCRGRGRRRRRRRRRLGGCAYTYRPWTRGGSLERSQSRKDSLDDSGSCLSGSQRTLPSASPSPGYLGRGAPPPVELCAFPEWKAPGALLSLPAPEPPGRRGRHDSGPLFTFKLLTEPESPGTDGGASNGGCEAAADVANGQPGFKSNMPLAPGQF
Method in brief: (§1)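 Rat-1 fibroblasts stably expressing cloned human α1A (clone #137-12), α1B (clone #37-11) or α1D (clone #16-7) adrenoceptor were loaded with the Calcium Green calcium-sensitive dye. Gq/PLC-coupled calcium mobilization was read on a FLIPR. Eleven-point concentration–response curves, with a top concentration typically 5 μM, were normalized to the 40 μM phenylephrine response to give pEC50 and % efficacy. Values are the mean of ≥2 experiments.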

[2] = molecular target: T2, Alpha-1D adrenergic receptor (Homo sapiens, UniProt P25100); assay: Activation of recombinant human adrenergic, alpha-1D receptor expressed in rat-1 fibroblasts assayed via calcium mobilization through Gq coupled PLC pathway; assay type: functional; method in brief: as §1
T2 sequence (P25100 whole entry): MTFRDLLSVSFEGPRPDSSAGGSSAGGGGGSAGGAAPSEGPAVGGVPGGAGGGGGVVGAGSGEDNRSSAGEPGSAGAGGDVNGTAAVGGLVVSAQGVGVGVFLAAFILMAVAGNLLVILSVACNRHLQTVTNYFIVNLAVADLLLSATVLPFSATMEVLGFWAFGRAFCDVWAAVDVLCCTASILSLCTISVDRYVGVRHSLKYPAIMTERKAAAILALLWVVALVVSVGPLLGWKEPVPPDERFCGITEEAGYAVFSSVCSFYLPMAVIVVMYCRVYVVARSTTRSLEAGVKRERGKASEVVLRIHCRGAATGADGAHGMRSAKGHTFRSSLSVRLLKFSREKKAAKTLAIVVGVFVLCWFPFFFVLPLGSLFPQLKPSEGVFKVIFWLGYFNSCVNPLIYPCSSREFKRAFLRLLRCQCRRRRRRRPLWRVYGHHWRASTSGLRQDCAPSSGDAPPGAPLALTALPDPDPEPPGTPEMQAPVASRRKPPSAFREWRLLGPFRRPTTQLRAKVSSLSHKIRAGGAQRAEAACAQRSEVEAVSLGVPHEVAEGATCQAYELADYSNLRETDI

[3] = molecular target: T3, Alpha-1A adrenergic receptor (Homo sapiens, UniProt P35348); assay: Activation of recombinant human adrenergic,alpha-1A receptor expressed in rat-1 fibroblasts determined via calcium mobilization through Gq coupled PLC pathway; assay type: functional; method in brief: as §1
T3 sequence (P35348 whole entry): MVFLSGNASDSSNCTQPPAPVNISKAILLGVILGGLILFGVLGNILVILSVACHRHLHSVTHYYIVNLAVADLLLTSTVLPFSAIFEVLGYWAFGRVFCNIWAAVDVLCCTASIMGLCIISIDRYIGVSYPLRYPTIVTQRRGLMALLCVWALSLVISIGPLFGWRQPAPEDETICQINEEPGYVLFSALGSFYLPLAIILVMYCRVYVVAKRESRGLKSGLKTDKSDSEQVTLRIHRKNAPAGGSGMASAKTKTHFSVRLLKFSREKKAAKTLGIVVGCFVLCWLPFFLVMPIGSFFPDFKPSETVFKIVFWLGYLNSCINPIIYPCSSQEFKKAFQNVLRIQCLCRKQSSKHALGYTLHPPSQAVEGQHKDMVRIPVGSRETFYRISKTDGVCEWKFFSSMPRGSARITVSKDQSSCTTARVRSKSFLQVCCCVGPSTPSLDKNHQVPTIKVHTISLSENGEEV

[4] = molecular target: T4, Alpha-1A adrenergic receptor (Homo sapiens) (UniProt P35348); assay: Ability to activate cloned human alpha-1A receptor expressed in rat-1 fibroblasts via calcium mobilization through Gq coupled PLC pathway expressed as percent of phenylephrine (40 uM) response; assay type: functional; method in brief: as §1
T4 sequence (whole entry): T3 sequence (P35348 whole entry)

[5] = molecular target: T5, Alpha-1B adrenergic receptor (Homo sapiens) (UniProt P35368); assay: Activation of human alpha-1B receptor expressed in rat-1 fibroblasts by calcium mobilization of Gq coupled PLC as percent phenylephrine (40 uM) response; assay type: functional; method in brief: as §1
T5 sequence (whole entry): T1 sequence (P35368 whole entry)

[6] = molecular target: T6, Alpha-1D adrenergic receptor (Homo sapiens) (UniProt P25100); assay: Ability to activate human alpha-1D receptor expressed in rat-1 fibroblasts as calcium mobilization through Gq coupled PLC pathway relative to phenylephrine response; assay type: functional; method in brief: as §1
T6 sequence (whole entry): T2 sequence (P25100 whole entry)

[7] = molecular target: T1, Alpha-1B adrenergic receptor; assay: Binding affinity of compound towards human Alpha-1B adrenergic receptor expressed in rat fibroblast membranes; assay type: cell membranes, Membrane
Method in brief: (§2)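 Radioligand binding was run on membranes from Rat-1 fibroblasts expressing human α1A, α1B or α1D adrenoceptor. Affinity is reported as pIC50 (±SEM), the mean of at least two experiments.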

[8] = molecular target: T3, Alpha-1A adrenergic receptor; assay: Binding affinity of compound towards Alpha-1A adrenergic receptor using membranes prepared from Rat-1 fibroblasts expressing human Alpha-1A adrenergic receptor; method in brief: as §2
[9] = molecular target: T2, Alpha-1D adrenergic receptor; assay: Binding affinity of compound towards human Alpha-1D adrenergic receptor expressed in rat-1 fibroblast membranes; assay type: cell membranes; method in brief: as §2

Compound	EC50 [1]	EC50 [2]	EC50 [3]	Max [4]	Max [5]	Max [6]	IC50 [7]	IC50 [8]	IC50 [9]
c1ccc(-c2ccncc2)c(OCC2=NCCN2)c1	> 100000 nM	> 100000 nM	> 100000 nM						
c1ccc(-c2ccns2)c(OCC2=NCCN2)c1	12.6 nM	25.1 nM	5.01 nM	99%	56%	82%			
Cc1ccnc(-c2ccccc2OCC2=NCCN2)c1	> 100000 nM	> 100000 nM	> 100000 nM				2450 nM	1290 nM	1410 nM
c1ccc(-c2cc[nH]n2)c(OCC2=NCCN2)c1	79.4 nM	> 100000 nM	5.01 nM	119%	39%				
Cc1cc(-c2ccccc2OCC2=NCCN2)sn1	> 100000 nM	> 100000 nM	158 nM	75%					
c1ccc(-c2cnccn2)c(OCC2=NCCN2)c1	631 nM	> 100000 nM	2.51 nM	97%	46%				
c1csc(-c2ccccc2OCC2=NCCN2)c1	3.98 nM	15.8 nM	1 nM	101%	112%	93%			
c1ccc(-c2ccccc2NCC2=NCCN2)cc1	> 100000 nM	794 nM	7.94 nM	101%		20%			
c1ccc(-c2ccncn2)c(OCC2=NCCN2)c1	> 100000 nM	> 100000 nM	> 100000 nM						
c1ccc(-c2ccsc2)c(OCC2=NCCN2)c1	15.8 nM	12.6 nM	0.251 nM	98%	103%	120%			
Cc1cnsc1-c1ccccc1OCC1=NCCN1	> 100000 nM	> 100000 nM	12.6 nM	104%					
c1cnc(-c2ccccc2OCC2=NCCN2)nc1	> 100000 nM	> 100000 nM	1260 nM	90%					
c1c[nH]c(-c2ccccc2OCC2=NCCN2)c1	1 nM	6.31 nM	1.26 nM	99%	104%	111%	269 nM	32.4 nM	53.7 nM
c1ccc(-c2nccs2)c(OCC2=NCCN2)c1	20 nM	31.6 nM	2.51 nM	102%	100%	113%			
c1ccc(-c2ccccc2OCC2=NCCN2)nc1	> 100000 nM	> 100000 nM	12.6 nM				2040 nM	115 nM	1120 nM
Cc1ccoc1-c1ccccc1OCC1=NCCN1	> 100000 nM	> 100000 nM	3.16 nM	99%			776 nM	34.7 nM	417 nM
Cc1csc(-c2ccccc2OCC2=NCCN2)n1	> 100000 nM	> 100000 nM	25.1 nM	104%					
Cn1nccc1-c1ccccc1OCC1=NCCN1	> 100000 nM	> 100000 nM	39.8 nM	107%					
Cc1cccc(-c2ccccc2OCC2=NCCN2)n1	> 100000 nM	> 100000 nM	126 nM	80%					
c1ccc(-c2ncc[nH]2)c(OCC2=NCCN2)c1	> 100000 nM	> 100000 nM	100 nM	122%					
c1cncc(-c2ccccc2OCC2=NCCN2)c1	79.4 nM	158 nM	2 nM	109%	111%	38%	1290 nM	50.1 nM	257 nM
CCN(CC)C(=O)c1ccccc1OCC1=NCCN1	> 5010 nM	> 5010 nM	> 5010 nM						
CS(=O)(=O)Nc1ccc(F)c([C@@H](O)CN)c1 [NS-49]	> 100000 nM	> 100000 nM	316 nM	86%					
c1ccc(-c2ccoc2)c(OCC2=NCCN2)c1	5.01 nM	5.01 nM	0.501 nM	104%	111%	126%			
c1coc(-c2ccccc2OCC2=NCCN2)c1	10 nM	> 100000 nM	1.26 nM	106%	110%				
c1ccc(-c2ccccc2OCC2=NCCN2)cc1	> 100000 nM	> 100000 nM	3.16 nM				741 nM	27.5 nM	324 nM
Cc1ccc(-c2ccccc2OCC2=NCCN2)s1	> 100000 nM	> 100000 nM	25.1 nM	97%					
